In ChEMBL document CHEMBL3994584, “Identification of novel fluorescent probes preventing PrPSc replication in prion diseases” (Eur J Med Chem, 2017):
Active and inactive are the calls of the source. The calls are words filed in the database; no cut-off is given here.

Tests used:
[1] = system: N2a; assay: Effect on cellular prion protein level in mouse N2A cells up to 10 uM incubated for 5 days by Western blot method; format: functional, cell-based
Summary of the method: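 Non-infected N2a cells were treated at 0.1, 1 and 10 μM for 5 days. Lysates (50 µg protein, no PK digestion) were immunoblotted with anti-PrP Fab W226. PrPC was normalized to actin, with untreated controls set to 100%. Done in triplicate.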

[2] = organism: Mus musculus; assay: Antiprion activity against mouse prion protein RML infected mouse ScN2a cells assessed as proteinase K-resistant PrPSc level at 0.1 uM incubated for 5 days followed by proteinase K digestion by Western blot method relative to control
Summary of the method: (§1)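 RML-infected ScN2a cells were treated with 0.1, 1 and 10 μM for 5 days, with DMSO ≤0.1% final. Lysates (500 μg protein) were digested with 10 μg PK for 1 h at 37 °C, stopped with 2 mM PMSF and ultracentrifuged. Pellets were run on SDS-PAGE and immunoblotted with anti-PrP Fab W226, with ECL detection. Densitometry gave PK-resistant PrPSc over total PrP, with untreated set to 100%. Three independent experiments.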

[3] = organism: Mus musculus; assay: Binding affinity to PrPSc aggregates in mouse prion protein RML infected mouse ScN2a cells incubated for 8 mins followed by proteinase K digestion using FITC filter by fluorescence confocal microscopic method
Summary of the method: (§2)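 N2a or ScN2a cells were grown on coverslips for 24 h, then fixed and permeabilized (4% formaldehyde/0.1% Triton X-100, 1 h, RT) and denatured with 6 M GdnHCl for 10 min. Where PK was used: 20 µg/mL for 15 min at 37 °C, stopped with PMSF. After NGS blocking, cells were stained with compound at 0.025% in 80% EtOH for 8 min at RT. Imaging was by confocal microscopy with a FITC filter.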

[4] = organism: Mus musculus; assay: Antiprion activity against mouse prion protein RML infected mouse ScN2a cells assessed as proteinase K-resistant PrPSc level at 10 uM incubated for 5 days followed by proteinase K digestion by Western blot method relative to control; summary of the method: as §1
[5] = Cytotoxicity against mouse ScN2a cells assessed as cell viability at 10 uM after 5 days by MTT assay relative to control; format: cell-based; details: read-out: Activity
Summary of the method: (§3)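 ScN2a cells were seeded in MEM at 2.5×10^4 cells/mL and allowed to settle for 2 h. Compounds (DMSO stock, diluted in EtOH then medium) were added at 0.1, 1 and 10 μM for 5 days at 37 °C under 5% CO2. MTT (5 mg/mL) was applied for 3 h and solubilized with DMSO/2-propanol. Plates were read at 570/690 nm. Viability is given as % of untreated control, mean ± SD of three independent experiments.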

[6] = organism: Mus musculus; assay: Binding affinity to proteinase K sensitive cellular prion protein in mouse N2A cells incubated for 8 mins by fluorescence confocal microscopic method; format: cell-based; summary of the method: as §2
[7] = organism: Mus musculus; assay: Antiprion activity against mouse prion protein RML infected mouse ScN2a cells assessed as proteinase K-resistant PrPSc level at 1 uM incubated for 5 days followed by proteinase K digestion by Western blot method relative to control; summary of the method: as §1
[8] = Cytotoxicity against mouse ScN2a cells assessed as cell viability at 0.1 uM after 5 days by MTT assay relative to control; format: cell-based; details: read-out: Activity; summary of the method: as §3
[9] = Cytotoxicity against mouse ScN2a cells assessed as cell viability at 1 uM after 5 days by MTT assay relative to control; format: cell-based; details: read-out: Activity; summary of the method: as §3
[10] = Antiprion activity against mouse prion protein RML infected mouse ScGT1 cells assessed as reduction in proteinase K-resistant PrPSc level incubated for 7 days followed by proteinase K digestion by ELISA; details: ScGT1, 168 h

SMILES	Activity [1]	Activity [2] [%]	Activity [3]	Activity [4] [%]	viability at 120 h, 10 µM [5] [%]	Activity [6]	Activity [7] [%]	viability at 120 h, 0.1 µM [8] [%]	viability at 120 h, 1 µM [9] [%]	IC50 [10] [nM]
COC1=CC2=NC(N/N=C/c3ccnc4ccccc34)=C3CC=CN3C2C=C1 (stereo unspecified)	inactive	76	Active	9	83.3	inactive	35	107	96.3	1600
Cc1ccc2c(c1)sc(-c1ccc(N(C)C)cc1)[n+]2C			Active							
